# Calls of active or inactive are those of the source. No cut-off for these calls is given here.
# Assays:
# Vero [1] = assay: Selectivity index, ratio of IC50 for green monkey Vero cells over IC50 for human HeLa cells; type: functional
# Method in brief: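 Selectivity index is the Vero IC50 divided by the HeLa IC50. Both IC50s come from the 48 h MTT assay, each from linear-regression dose-effect curves.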
# Pichia kudriavzevii [2] = assay: Antifungal activity against Candida krusei ATCC 6258 at 100 ug/mL after 24 hrs by AFSTEUCAST assay; type: functional, organism-based
# Fusarium oxysporum = assay: Antifungal activity against Fusarium oxysporum ATCC 48112 after 48 hrs by CLSI M38-A assay; details: ATCC 48112, 48 h
# Trichophyton rubrum = assay: Antifungal activity against Trichophyton rubrum ATCC 28188 after 6 days by CLSI M38-A assay; details: ATCC 28188, 6 days
# Candida tropicalis [3] = assay: Antifungal activity against Candida tropicalis CECT 11901 at 100 ug/mL after 24 hrs by AFSTEUCAST assay; type: functional, organism-based
# Candida albicans [4] = assay: Antifungal activity against Candida albicans ATCC 10231 at 100 ug/mL after 24 hrs by AFSTEUCAST assay; type: functional, organism-based
# [5] = system: Trichophyton mentagrophytes; assay: Antifungal activity against Trichophyton mentagrophytes ATCC 24198 after 6 days by CLSI M38-A assay; details: ATCC 24198, 6 days
# Aspergillus fumigatus = assay: Antifungal activity against Aspergillus fumigatus ATCC 204305 after 48 hrs by CLSI M38-A assay; details: ATCC 204305, 48 h
# HeLa = assay: Cytotoxicity against human HeLa cells after 48 hrs by MTT assay; type: functional, cell-based
# Method in brief: (§1)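 MTT colorimetric assay. HeLa (ATCC CCL-2) and Vero (ATCC CCL-81) cells were grown in MEM with 10% FBS at 37 °C, 5% CO2, then seeded at 1.5×10^4 (HeLa) or 1.25×10^4 (Vero) cells/well. Compound dilutions were added after 24 h and incubated 48 h more. Cell controls had 0.05% DMSO; vincristine was the reference. IC50 came from linear-regression dose-effect curves, mean ± S.E.M. of at least four dilutions in quadruplicate.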
# Vero [6] = assay: Cytotoxicity against african green monkey Vero cells after 48 hrs by MTT assay; type: cell-based; details: Chlorocebus sabaeus; method in brief: as §1
# Candida parapsilosis [7] = assay: Antifungal activity against Candida parapsilosis ATCC 22019 at 100 ug/mL after 24 hrs by AFSTEUCAST assay; type: functional, organism-based
# Aspergillus flavus = assay: Antifungal activity against Aspergillus flavus ATCC 204304 at 100 ug/mL after 48 hrs by CLSI M38-A assay
# Aspergillus terreus = assay: Antifungal activity against Aspergillus terreus CDC 317 at 100 ug/mL after 48 hrs by CLSI M38-A assay
# B16 = assay: Cytotoxicity against mouse B16 cells; type: functional, cell-based
# SNU1 = assay: Cytotoxicity against human SNU1 cells; type: functional, cell-based
# P388 = assay: Cytotoxicity against mouse P388 cells; type: functional, cell-based
# Human alphaherpesvirus 1 = assay: Antiviral activity against HSV1 infected in Vero cells assessed reduction factor at 12.5 ug/ml after 36 hrs by end-point titration technique relative to control; type: functional
# Method in brief: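 HSV-1 (CDC) end-point titration on Vero cells. Two-fold compound dilutions were mixed with one infection dose of virus (TCID50/0.1 mL) for 0.5 h at 37 °C. The mixture was added to confluent monolayers and incubated 36 h at 37 °C, 5% CO2. Reduction factor is the virus titer without compound divided by the titer with compound.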
# KB = assay: Cytotoxicity against human KB cells; type: functional; details: read-out: ED50 (the source's name)
# Pichia kudriavzevii [8] = assay: Antifungal activity against Candida krusei ATCC 6258 at 6.25 ug/mL after 24 hrs by AFSTEUCAST assay; type: functional, organism-based
# Candida tropicalis [9] = assay: Antifungal activity against Candida tropicalis CECT 11901 at 12.5 ug/mL after 24 hrs by AFSTEUCAST assay; type: functional, organism-based
# Candida albicans [10] = assay: Antifungal activity against Candida albicans ATCC 10231 at 12.5 ug/mL after 24 hrs by AFSTEUCAST assay; type: functional, organism-based
# Candida parapsilosis [11] = assay: Antifungal activity against Candida parapsilosis ATCC 22019 at 6.25 ug/mL after 24 hrs by AFSTEUCAST assay; type: functional, organism-based
SMILES,MIC (Fusarium oxysporum),MIC (Trichophyton rubrum),MIC [5],MIC (Aspergillus fumigatus),Selectivity Index (Vero [1]),Activity (Pichia kudriavzevii [2]),Activity (Candida tropicalis [3]),Activity (Candida albicans [4]),IC50 (HeLa),IC50 (Vero [6]),Activity (Candida parapsilosis [7]),also measured
C=C1CC[C@H]2C(C)(C)CCC[C@]2(C)[C@H]1C/C=C(/CC(=O)O)C(=O)O,> 100 µg/mL,> 100 µg/mL,> 100 µg/mL,> 100 µg/mL,0.46,inactive,inactive,inactive,84.5 µg/mL,39 µg/mL,inactive,–
CCC(C)n1ncn(-c2ccc(N3CCN(c4ccc(OCC5COC(Cn6cncn6)(c6ccc(Cl)cc6Cl)O5)cc4)CC3)cc2)c1=O (stereo not given) [ITRACONAZOLE],–,–,–,0.17 µg/mL,–,–,–,–,–,–,–,–
C=C1CC[C@H]2C(C)(C)CCC[C@]2(C)[C@H]1C/C=C(/CC(=O)OC)C(=O)OC,> 100 µg/mL,> 100 µg/mL,> 100 µg/mL,> 100 µg/mL,2.32,inactive,inactive,inactive,14.5 µg/mL,33.7 µg/mL,inactive,–
CC[C@]1(O)C[C@H]2CN(CCc3c([nH]c4ccccc34)[C@@](C(=O)OC)(c3cc4c(cc3OC)N(C=O)[C@H]3[C@@](O)(C(=O)OC)[C@H](OC(C)=O)[C@]5(CC)C=CCN6CC[C@]43[C@@H]65)C2)C1 [VINCRISTINE],–,–,–,–,22,–,–,–,0.05 µg/mL,1.1 µg/mL,–,–
C=C1CC[C@H]2C(C)(C)CCC[C@]2(C)[C@H]1C/C=C(\CO)CCO,> 100 µg/mL,> 100 µg/mL,> 100 µg/mL,> 100 µg/mL,0.42,inactive,inactive,inactive,91 µg/mL,38 µg/mL,inactive,–
C=C1CCC2C(C)(C)CCC[C@]2(C)[C@H]1CC=O (stereo not given in full),> 100 µg/mL,31.5 µg/mL,31.5 µg/mL,> 100 µg/mL,4.11,inactive,inactive,inactive,2.6 µg/mL,10.7 µg/mL,inactive,IC50 (B16): 30.8 µg/mL; IC50 (SNU1): 3.9 µg/mL; IC50 (P388): 0.16 µg/mL
C=C1CC[C@H]2C(C)(C)CCC[C@]2(C)[C@H]1C/C=C(\C=O)CC=O (mixture of isomers) [LABDADIENEDIAL],19.8 µg/mL,0.62 µg/mL,1.24 µg/mL,79.4 µg/mL,0.67,Active,Active,Active,19.5 µg/mL,13.1 µg/mL,Active,Activity (Human alphaherpesvirus 1): 100; IC50 (B16): 41.2 µg/mL; Activity (Aspergillus flavus): inactive; IC50 (SNU1): 12 µg/mL; EC50 (KB): 40 µg/mL; Activity (Pichia kudriavzevii [8]): Active; Activity (Candida tropicalis [9]): Active; Activity (Candida albicans [10]): Active; Activity (Aspergillus terreus): inactive; IC50 (P388): 4.1 µg/mL; Activity (Candida parapsilosis [11]): Active

# Further lines, with some results ahead:
MIC (Fusarium oxysporum),MIC (Trichophyton rubrum),MIC [5],MIC (Aspergillus fumigatus),SMILES,Selectivity Index (Vero [1]),Activity (Pichia kudriavzevii [2]),Activity (Candida tropicalis [3]),Activity (Candida albicans [4]),IC50 (HeLa),IC50 (Vero [6]),Activity (Candida parapsilosis [7]),also measured
> 100 µg/mL,50 µg/mL,19.8 µg/mL,> 100 µg/mL,C=C1CC[C@H]2C(C)(C)CCC[C@]2(C)[C@H]1CC(=O)N(C)OC,2.69,inactive,inactive,inactive,11.7 µg/mL,31.5 µg/mL,inactive,–
–,–,–,2 µg/mL,C[C@@H]1[C@H](O)[C@@H](C)/C=C/C=C/C=C/C=C/C=C/C=C/C=C/[C@H](O[C@@H]2O[C@H](C)[C@@H](O)[C@H](N)[C@@H]2O)C[C@@H]2O[C@](O)(C[C@@H](O)C[C@@H](O)[C@H](O)CC[C@@H](O)C[C@@H](O)CC(=O)O[C@H]1C)C[C@H](O)[C@H]2C(=O)O [AMPHOTERICIN B],–,–,–,–,–,–,–,–
> 100 µg/mL,50 µg/mL,39.7 µg/mL,50 µg/mL,CON(C)C(=O)C[C@H]1[C@@]2(C)CCCC(C)(C)[C@@H]2CC[C@]1(C)O [WEINREB'S AMIDE],1.23,inactive,inactive,inactive,66.8 µg/mL,82 µg/mL,inactive,Activity (Aspergillus flavus): inactive; Activity (Aspergillus terreus): inactive
–,< 0.078 µg/mL,0.0312 µg/mL,–,CN(C/C=C/C#CC(C)(C)C)Cc1cccc2ccccc12 [TERBINAFINE],–,–,–,–,–,–,–,–

# Reference: ChEMBL document CHEMBL1240463, “Synthesis and biological evaluation of (+)-labdadienedial, derivatives and precursors from (+)-sclareolide” (Eur J Med Chem, 2010)
